Results as given in ChEMBL document CHEMBL1926577, “Novel 1,3,4-heterodiazole analogues: synthesis and in-vitro antitumor activity” (2012).

Tests used:
Format in all cases: functional
[1] = Growth inhibition of human ovarian cancer cells after 48 hrs by coulter counter method; details: Cancer cell lines
Outline: (§1)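 NCI 60-line panel cells. Compound is dissolved in DMSO and diluted in phosphate-buffered saline, with final DMSO below 1%. It is added in duplicate wells to cultures at 6 × 10⁴ cells/ml and held at 37 °C, 5% CO₂, humidified, for 48 h. Cells are diluted 10-fold in saline, counted by Coulter counter and dilution-corrected. Vehicle controls contain PBS plus DMSO.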

[2] = Growth inhibition of human renal cancer cells after 48 hrs by coulter counter method; details: Cancer cell lines; outline: as §1
[3] = Growth inhibition of human prostate cancer cells after 48 hrs by coulter counter method; details: Cancer cell lines; outline: as §1
[4] = Growth inhibition of human breast cancer cells after 48 hrs by coulter counter method; details: Cancer cell lines; outline: as §1
[5] = Growth inhibition of human leukemia cells after 48 hrs by coulter counter method; details: Leukemia cell; outline: as §1
NSCLC = experiment: Growth inhibition of human NSCLC cells after 48 hrs by coulter counter method; outline: as §1
[6] = Growth inhibition of human colon cancer cells after 48 hrs by coulter counter method; details: Cancer cell lines; outline: as §1
[7] = Growth inhibition of human CNS cancer cells after 48 hrs by coulter counter method; details: Cancer cell lines; outline: as §1
Melanoma cell = experiment: Growth inhibition of human Melanoma cells after 48 hrs by coulter counter method; outline: as §1
[8] = read-out: LC50 (the source's name)

**Q.** Which results are given for O=c1[nH]cc(F)c(=O)[nH]1 [FLUOROURACIL]?
**A.** GI50 [1]: 61.4 µM; TGI [1]: > 100 µM; GI50 [2]: 45.6 µM; TGI [2]: > 100 µM; CC50 [2, 8]: > 100 µM; GI50 [3]: 22.7 µM; TGI [3]: > 100 µM; GI50 [4]: 76.4 µM; TGI [4]: > 100 µM; CC50 [4, 8]: > 100 µM; TGI [5]: > 100 µM; CC50 [5, 8]: > 100 µM; GI50 (NSCLC): > 100 µM; TGI (NSCLC): > 100 µM; CC50 (NSCLC; [8]): > 100 µM; GI50 [6]: 8.4 µM; TGI [6]: > 100 µM; TGI [7]: > 100 µM; CC50 [7, 8]: > 100 µM; TGI (Melanoma cell): > 100 µM
